Consider three compounds from ChEMBL document CHEMBL3745686 (Eur J Med Chem, 2016).

For data set [1], the system named is Plasma. In words: Drug level in rat plasma treated with P'1,P'4-di-(2 methylthio-5'-adenosine) P'1,P'4-dithio-P'2,P'3-chloromethylenetetraphosphate, sodium salt at 50 uM after 77 hrs by HPLC analysis. Format: ADME, cell-free. The procedure, abridged: (§1)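 Frozen pooled heparinised rat or human plasma, thawed and warmed 5 min at 37 °C, spiked to 50 μM final compound (from 10 mM saline stock), held at 37 °C up to 77 h; heat-denatured plasma as chemical control; aliquots quenched with MeCN, ultrafiltered, dried, redissolved in pH 8.5 phosphate/EDTA; isocratic RP-HPLC, 273 nm; metabolites confirmed by reference compounds and LCMS; peak areas internally normalised.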

Data set [2] concerns Plasma. In words: Drug level in human plasma treated with P'1,P'4-di-(2 methylthio-5'-adenosine) P'1,P'4-dithio-P'2,P'3-chloromethylenetetraphosphate, sodium salt at 50 uM after 77 hrs by HPLC analysis. The data set is classed as ADME, cell-free. In short, it runs like this:
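Pooled heparinized human plasma, prewarmed 5 min at 37 °C, was spiked to 50 μM final from a saline stock and incubated at 37 °C. Aliquots were MeCN-precipitated, ultrafiltered (10K), dried, reconstituted in phosphate/EDTA pH 8.5, and run on C18 HPLC (isocratic 20% methanol, 50 mM phosphate pH 8.4, 10 mM EDTA, UV 273 nm). Diastereomer peak areas were internally normalized, with heat-denatured plasma and blank controls.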

Data set [3] concerns Platelet. Put plainly: Anti-aggregatory activity in ADP-induced human platelet rich plasma assessed as platelet surface activated GP2b-3a expression at 10 nM preincubated for 30 mins followed by 100 fold dilution by fluorescence assay. The data set is classed as functional. In short, it runs like this:
(§2)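 Human PRP from aspirin/NSAID-free donors in 3.2% citrate; platelets pre-incubated 30 min with 10 nM compound, then diluted 100-fold in platelet-poor plasma with or without 10 nM compound, stimulated with ADP; surface activated GPIIb-IIIa and P-selectin read as mean fluorescence intensity; means ± SEM of 3 experiments.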

In data set [4] the test system is Plasma. Put plainly: Metabolic stability in fresh rat plasma assessed as compound degradation at 50 uM after 24 hrs by HPLC analysis. Format: ADME, cell-free.
The test system of data set [5] is Plasma. Put plainly: Drug metabolism in rat plasma assessed as MeSAdo formation at 50 uM after 77 hrs by HPLC analysis. The data set is classed as ADME, cell-free. The procedure, abridged:
as §1

The nature of data set [6]: Anti-aggregatory activity in human platelet rich plasma assessed as inhibition of 20 uM ADP-induced platelet surface activated GP2b-3a expression by fluorescence assay. The data set is classed as functional, cell-free.
The target in a further data set is P2Y purinoceptor 1 (Homo sapiens, UniProt P47900). Put plainly: Antagonist activity at human platelet P2Y1 receptor assessed as inhibition of ADP-induced increase in cytosolic calcium level by FLUO-4 staining based flow cytometric analysis. The data set is classed as functional. The procedure, abridged:
(§3)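 Stimulus was extracellular Ca2+ uptake on 1 μM test compound (P2X1, scaled to 20 μM β,γ-CH2-ATP as 100%, selective P2Y1 inhibitor control), or 3 μM ADP (P2Y1 antagonism; omitted for agonism).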

Data set [7] concerns Plasma. Put plainly: Metabolic stability in human plasma assessed as first order elimination rate constant at 50 uM measured at 1 to 4 hrs. Format: ADME, cell-free.
The test system of data set [8] is Plasma. In words: Half life in human plasma at 50 uM measured at 1 to 4 hrs. The data set is classed as ADME, cell-free.
Data set [9] is described as follows: Anti-aggregatory activity in human platelet rich plasma assessed as inhibition of 20 uM ADP-induced platelet aggregation by optical aggregometric analysis. Format: functional, cell-free.
Data set [10] is described as follows: Anti-aggregatory activity in human platelet rich plasma assessed as inhibition of 20 uM ADP-induced P-selectin expression by fluorescence assay. Format: functional, cell-free.
Data set [11] deals with Plasma. In words: Drug metabolism in rat plasma assessed as MeSAMP(S) formation at 50 uM after 77 hrs by HPLC analysis. Format: ADME, cell-free. In short, it runs like this:
as §1

The test system of data set [12] is Plasma. In words: Half life in rat plasma at 50 uM measured at 1 to 4 hrs. Format: ADME, cell-free.
The nature of data set [13]: Chemical stability in heat denaturated plasma (unknown origin). Format: ADME, cell-free. In short, it runs like this: as §1
The test system of data set [14] is Plasma. Put plainly: Drug metabolism in human plasma assessed as MeSAdo formation at 50 uM after 77 hrs by HPLC analysis. Format: ADME, cell-free. In short, it runs like this:
as §1

In a further data set the target is P2Y purinoceptor 12 (Homo sapiens, UniProt Q9H244). In words: Antagonist activity at human platelet P2Y12 receptor assessed as inhibition of ADP-mediated decrease in intra-platelet phosphorylated VASP by flow cytometric analysis. Background: A flow cytometer gives signals particle by particle.
The nature of data set [15]: Anti-aggregatory activity in human platelet rich plasma assessed as inhibition of 20 uM ADP-induced platelet aggregation preincubated for 15 mins by optical aggregometric analysis. Format: functional, cell-free.
Data set [16] concerns Plasma. Put plainly: Drugmetabolism in human plasma assessed as MeSAMP(S) formation at 50 uM after 77 hrs by HPLC analysis. Format: ADME, cell-free. In short, it runs like this:
as §1

Data set [17] concerns Platelet. Put plainly: Ratio of IC50 for inhibition of 20 uM ADP-induced human platelet aggregation for inhibition of 20 uM ADP-induced human platelet aggregation preincubated for 15 mins. The data set is classed as functional.
For data set [18], the system named is Plasma. Put plainly: Metabolic stability in rat plasma assessed as first order elimination rate constant at 50 uM measured at 1 to 4 hrs. The data set is classed as ADME, cell-free.
Data set [19] concerns Platelet. Put plainly: Anti-aggregatory activity in ADP-induced human platelet rich plasma assessed as P-selectin expression at 10 nM preincubated for 30 mins followed by 100 fold dilution by fluorescence assay. Format: functional. The procedure, abridged: as §2
Data set [20] can be described thus: Half life in human plasma at 0.7 uM. Format: ADME, cell-free.
Data set [21] addresses T1, P2X purinoceptor 1 (Homo sapiens) (UniProt P51575).
T1 sequence (whole entry): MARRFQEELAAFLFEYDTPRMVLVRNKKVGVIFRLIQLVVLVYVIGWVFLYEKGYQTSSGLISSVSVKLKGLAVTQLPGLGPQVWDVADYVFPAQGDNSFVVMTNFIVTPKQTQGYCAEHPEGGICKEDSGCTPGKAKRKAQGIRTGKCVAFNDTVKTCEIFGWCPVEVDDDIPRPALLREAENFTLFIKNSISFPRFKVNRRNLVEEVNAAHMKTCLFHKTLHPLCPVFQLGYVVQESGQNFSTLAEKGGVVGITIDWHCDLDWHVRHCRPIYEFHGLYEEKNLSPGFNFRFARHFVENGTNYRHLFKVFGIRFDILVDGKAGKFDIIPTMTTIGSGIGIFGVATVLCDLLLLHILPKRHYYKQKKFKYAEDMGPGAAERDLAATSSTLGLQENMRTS
In words: Agonist activity at human platelet P2X1 receptor assessed as increase in cytosolic calcium level at 1 uM by […] staining based flow cytometric analysis relative to beta,gamma-CH2-ATP. The procedure, abridged: as §3

The nature of data set [22]: Half life in rat plasma. The data set is classed as ADME, cell-free.

pIC50: −log10 of the molar value.

P2Y purinoceptor 12, sequence (Q9H244 whole entry): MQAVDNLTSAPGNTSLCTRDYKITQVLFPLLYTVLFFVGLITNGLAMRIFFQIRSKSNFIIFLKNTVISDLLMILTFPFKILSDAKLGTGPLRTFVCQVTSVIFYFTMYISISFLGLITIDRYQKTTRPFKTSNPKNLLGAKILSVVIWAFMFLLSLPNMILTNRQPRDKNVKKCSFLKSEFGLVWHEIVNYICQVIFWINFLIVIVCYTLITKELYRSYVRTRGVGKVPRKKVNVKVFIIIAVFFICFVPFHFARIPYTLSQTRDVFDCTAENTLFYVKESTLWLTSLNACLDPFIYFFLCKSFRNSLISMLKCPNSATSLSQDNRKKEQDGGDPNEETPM
P2Y purinoceptor 1, sequence (P47900 whole entry): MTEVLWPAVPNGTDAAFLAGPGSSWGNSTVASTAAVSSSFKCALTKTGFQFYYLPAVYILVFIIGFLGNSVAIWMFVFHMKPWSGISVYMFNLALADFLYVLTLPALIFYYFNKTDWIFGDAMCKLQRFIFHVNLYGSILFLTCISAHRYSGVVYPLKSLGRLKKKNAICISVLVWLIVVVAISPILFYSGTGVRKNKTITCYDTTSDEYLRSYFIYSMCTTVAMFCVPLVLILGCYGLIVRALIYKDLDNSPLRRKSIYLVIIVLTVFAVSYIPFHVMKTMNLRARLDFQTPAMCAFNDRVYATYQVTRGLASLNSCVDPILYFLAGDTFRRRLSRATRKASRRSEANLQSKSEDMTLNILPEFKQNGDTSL

With `CSc1nc(N)c2ncn([C@@H]3O[C@H](CO)[C@@H](O)[C@H]3O)c2n1`, the Drug metabolism entry in the data set with Plasma [1] and in the data set on Plasma [2] was “metabolite_detected” in each case.

For `CSc1nc(N)c2ncn([C@@H]3O[C@H](COP(=O)([S-])OP(=O)([O-])C(Cl)P(=O)([O-])OP(=O)([S-])OC[C@H]4O[C@@H](n5cnc6c(N)nc(SC)nc65)[C@H](O)[C@@H]4O)[C@@H](O)[C@H]3O)c2n1.[Na+].[Na+].[Na+].[Na+]` (mixture of isomers), the Activity in the data set with Platelet [3] and with Platelet [19] was 80% in each case. The Stability result (in the data set with Plasma [4]; in data set [13]; in the data set on Plasma [16]) was “Stable” each time. Further, the Drug metabolism result in the data set on Plasma [5], in the data set on Plasma [11] and in the data set with Plasma [14] was “metabolite_detected” throughout. Also, the pIC50 (as a rule, the IC50 on a negative log10 scale, so that one unit is a factor of ten) is 8.96 in data set [6]; 5.67 on P2Y purinoceptor 1; 5.59 in [9]; 9.22 in [10]; 6.66 on P2Y purinoceptor 12; 7.20 in [15]. Moreover, the Kel turned out to be 0.0221 h⁻¹ in the data set on Plasma [7] and 0.147 h⁻¹ with Plasma [18]. The t1/2 with Plasma [8] came to 1880 min; with Plasma [12], 284 min. Further, the “Ratio IC50” value in the data set on Platelet [17] is 50.

In the case of `Nc1ncnc2c1ncn2[C@@H]1O[C@H](COP(=O)(O)OP(=O)(O)OP(=O)(O)OP(=O)(O)OC[C@H]2O[C@@H](n3cnc4c(N)ncnc43)[C@H](O)[C@@H]2O)[C@@H](O)[C@H]1O` [DIADENOSINE TETRAPHOSPHATE], the half-life (in general, how long it takes for the measured level to halve) at 0.7 µM in data set [20] worked out at 2 min. For the same compound, in data set [21], the Activity was found to be 198%. Further, the half-life in [22] is 2.99 min.
